Blank lines part the entries; values can stand above or below the compound they belong to. The source made the active and inactive calls. The calls are words filed in the database; no cut-off is given here.
Key:
[1] = target: T1, Peroxisome proliferator-activated receptor delta (Mus musculus) (UniProt P35396); experiment: Activation of PPARdelta in mouse C2C12 cells assessed as induction of FABP3 mRNA expression at 1 uM after 24 hrs by quantitative RT-PCR analysis; type: cell-based
T1 sequence (whole entry): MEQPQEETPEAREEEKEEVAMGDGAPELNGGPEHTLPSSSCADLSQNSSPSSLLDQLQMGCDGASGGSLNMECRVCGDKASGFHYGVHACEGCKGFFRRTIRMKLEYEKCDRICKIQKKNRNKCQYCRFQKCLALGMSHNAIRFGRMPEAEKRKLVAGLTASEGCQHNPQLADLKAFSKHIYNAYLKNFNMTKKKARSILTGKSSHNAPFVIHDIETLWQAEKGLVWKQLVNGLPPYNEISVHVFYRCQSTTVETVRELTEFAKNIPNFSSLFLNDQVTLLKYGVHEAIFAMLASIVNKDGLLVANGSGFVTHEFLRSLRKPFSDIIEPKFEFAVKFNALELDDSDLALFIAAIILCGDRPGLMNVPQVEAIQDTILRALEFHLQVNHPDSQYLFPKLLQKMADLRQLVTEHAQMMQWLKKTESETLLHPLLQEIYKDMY
Summary of the method: (§1)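 Differentiated C2C12 myotubes (2% horse serum, 5 days) exposed 24 h with or without PPARδ agonist GW501516 (1 μM). mRNA quantified by SYBR green real-time RT-PCR, normalized to β-actin by delta-delta Ct, and expressed as fold induction vs vehicle; means ± SD of four determinants from one of two independent experiments; one-way ANOVA with Bonferroni.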

[2] = Activation of LXR in mouse C2C12 cells assessed as induction of SREBP1 mRNA expression at 1 uM after 24 hrs in presence of T0901317 by quantitative RT-PCR analysis; type: cell-based
Summary of the method: (§2)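 C2C12 myoblasts grown in DMEM/10% FBS, differentiated at confluence in 2% horse serum, medium changed every other day for 5 days; myotubes treated 24 h with or without T0901317 (1 μM). Total RNA, DNase-treated, oligo(dT) RT from 0.5 μg, SYBR green qPCR; normalized to β-actin (delta-delta Ct), fold over vehicle; mean ± SD of four determinants, one of two experiments.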

[3] = Activation of LXR in mouse C2C12 cells assessed as induction of ApoE mRNA expression at 1 uM after 24 hrs in presence of T0901317 by quantitative RT-PCR analysis; type: cell-based; summary of the method: as §2
[4] = target: T1, Peroxisome proliferator-activated receptor delta (Mus musculus); experiment: Activation of PPARdelta in mouse C2C12 cells assessed as induction of ANGPTL4 mRNA expression at 1 uM after 24 hrs by quantitative RT-PCR analysis; type: cell-based; summary of the method: as §1
[5] = target: T1, Peroxisome proliferator-activated receptor delta (Mus musculus); experiment: Activation of PPARdelta in mouse C2C12 cells assessed as induction of FABP3 mRNA expression at 1 uM after 24 hrs in presence of GW501516 by quantitative RT-PCR analysis; type: cell-based; summary of the method: as §1
F9 [6] = experiment: Activation of RXR/RAR heterodimer in mouse F9 cells assessed as increase in CYP26A1 mRNA level at 1 uM by quantitative RT-PCR analysis in presence of atRA; type: cell-based
Summary of the method: (§3)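 F9 teratocarcinoma cells on 0.2% gelatin-coated dishes in DMEM/10% FBS; 24 h exposure with or without atRA (0.1 μM). CYP26A1 mRNA by qRT-PCR normalized to β-actin, fold vs vehicle; means ± SD of three determinants, one of three experiments; ANOVA/Bonferroni.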

RAW264.7 [7] = experiment: Activation of RXR/LXR heterodimer in mouse RAW264.7 cells assessed as potentiation of T0901317-induced increase in ABCA1 mRNA level at 1 uM by quantitative RT-PCR analysis; type: cell-based
Summary of the method: (§4)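 RAW264.7 macrophages in DMEM/10% FBS, exposed 24 h with or without LXR agonist T0901317; ABCA1 mRNA by SYBR green qRT-PCR, β-actin-normalized, fold vs vehicle; means ± SD of three determinants, one of three independent experiments; one-way ANOVA, Bonferroni.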

[8] = Activation of LXR in mouse C2C12 cells assessed as induction of FAS mRNA expression at 1 uM after 24 hrs in presence of T0901317 by quantitative RT-PCR analysis; type: cell-based; summary of the method: as §2
3T3-L1 = experiment: Activation of PPARgamma/RXR heterodimer in mouse 3T3-L1 cell assessed as induction of adipogenesis at 1 uM after 6 days by Oil red O-staining; type: cell-based
Summary of the method: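 3T3-L1 cells grown to confluence, 2 days later induced 48 h with 10% FBS, 5 μg/mL insulin, 0.25 μM dexamethasone, 0.5 mM IBMX, then 48 h insulin-only medium; compounds in DMSO added to postdifferentiation medium for 4 days. Formalin-fixed (10%, 1 h, RT), stained with Oil red O, washed, visualized.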

[9] = Activation of LXR in mouse C2C12 cells assessed as induction of ApoD mRNA expression at 1 uM after 24 hrs in presence of T0901317 by quantitative RT-PCR analysis; type: cell-based; summary of the method: as §2
[10] = Activation of LXR in mouse C2C12 cells assessed as induction of lipoprotein lipase mRNA expression at 1 uM after 24 hrs by quantitative RT-PCR analysis; type: cell-based; summary of the method: as §2
F9 [11] = experiment: Activation of RXR/RAR heterodimer in mouse F9 cells assessed as increase in CYP26A1 mRNA level at 1 uM by quantitative RT-PCR analysis; type: cell-based; summary of the method: as §3
RAW264.7 [12] = experiment: Activation of RXR/LXR heterodimer in mouse RAW264.7 cells assessed as increase in ABCA1 mRNA level at 1 uM by quantitative RT-PCR analysis; type: cell-based; summary of the method: as §4
[13] = Activation of LXR in mouse C2C12 cells assessed as induction of lipoprotein lipase mRNA expression at 1 uM after 24 hrs in presence of T0901317 by quantitative RT-PCR analysis; type: cell-based; summary of the method: as §2
[14] = Activation of LXR in mouse C2C12 cells assessed as induction of ABCA1 mRNA expression at 1 uM after 24 hrs in presence of T0901317 by quantitative RT-PCR analysis; type: cell-based; summary of the method: as §2
[15] = target: T1, Peroxisome proliferator-activated receptor delta (Mus musculus); experiment: Activation of PPARdelta in mouse C2C12 cells assessed as induction of CPT1A mRNA expression at 1 uM after 24 hrs by quantitative RT-PCR analysis; type: cell-based; summary of the method: as §1
Homo sapiens = species: Homo sapiens; experiment: Activation of RXR/VDR heterodimer in human hepatoma cells assessed as increase in CYP24A1 mRNA level at 1 uM by quantitative RT-PCR analysis; type: cell-based
Summary of the method: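 HLE hepatoma cells treated 24 h with or without VD3 (0.1 μM); CYP24A1 mRNA by SYBR green qRT-PCR normalized to β-actin (delta-delta Ct), fold over vehicle; means ± SD of three determinants, representative of three experiments.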

[16] = target: T2, Retinoic acid receptor RXR-alpha (Homo sapiens) (UniProt P19793); experiment: (§5) Agonist activity at human RXR-alpha expressed in HEK293 cells coexpressing with pCMX-beta-gal after 24 to 48 hrs by luciferase reporter gene assay; type: cell-based
T2 sequence (whole entry): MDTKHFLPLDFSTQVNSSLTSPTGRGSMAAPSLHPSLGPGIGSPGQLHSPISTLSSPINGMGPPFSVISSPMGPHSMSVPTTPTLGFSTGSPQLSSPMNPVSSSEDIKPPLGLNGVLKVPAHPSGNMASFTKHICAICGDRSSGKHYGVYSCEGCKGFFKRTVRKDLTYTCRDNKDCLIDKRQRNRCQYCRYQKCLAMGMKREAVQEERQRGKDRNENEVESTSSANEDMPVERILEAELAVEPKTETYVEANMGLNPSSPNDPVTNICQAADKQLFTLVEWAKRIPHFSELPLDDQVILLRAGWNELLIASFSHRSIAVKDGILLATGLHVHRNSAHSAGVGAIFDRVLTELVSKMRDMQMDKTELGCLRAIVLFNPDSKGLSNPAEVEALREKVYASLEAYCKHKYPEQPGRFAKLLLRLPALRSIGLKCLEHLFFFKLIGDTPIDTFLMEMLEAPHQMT
Summary of the method: (§6)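 HEK293 cells transfected by calcium phosphate with 60 ng pCMX-hRXR-α, 150 ng CRBPII-tk-Luc and 30 ng pCMX-β-gal plus carrier pUC18 (600 ng DNA per well). After 8 h the cells were washed and exposed to compound in medium with 10% FBS for 24−48 h. Luciferase was normalized to β-galactosidase. Triplicate or quadruplicate; representative of three independent experiments; EC50 from dose-response.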

[17] = target: T3, Retinoic acid receptor RXR-alpha (Homo sapiens, UniProt P19793); experiment: as §5; type: cell-based; summary of the method: as §6
T3 sequence (P19793 whole entry): T2 sequence (whole entry)

[18] = target: T2, Retinoic acid receptor RXR-alpha (Homo sapiens); experiment: Binding affinity to RXRalpha (unknown origin) by receptor-SRC1 cofactor complex formation assay
Summary of the method: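 Ligand-dependent binding of RXR isotype to coactivator SRC-1 in an NR cofactor kit, detected with HRP-conjugated anti-RXR antibody at OD450. The full agonist CD3254 defined 100% and vehicle 0%. Efficacy was taken as maximum B/Bmax% and potency as EC50.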

[19] = target: T2, Retinoic acid receptor RXR-alpha (Homo sapiens); experiment: Agonist activity at human RXR-alpha expressed in HEK293 cells coexpressing with pCMX-beta-gal at 10 uM after 24 to 48 hrs by luciferase reporter gene assay in presence of PA452 pan-antagonist; type: cell-based
Summary of the method: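 RXRα reporter in HEK293: cotransfected with RXRα expression vector, luciferase reporter and pCMX-β-gal. Eight hours after transfection, cells were treated with test compound at 10 μM with or without the RXR pan-antagonist PA452 (10 μM). Luciferase was normalized to β-galactosidase. Means ± SD of three determinants; representative of three experiments; one-way ANOVA with Bonferroni's t-test.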

[20] = target: T2, Retinoic acid receptor RXR-alpha (Homo sapiens); experiment: Agonist activity at human RXR-alpha expressed in HEK293 cells coexpressing with pCMX-beta-gal at 10 uM after 24 to 48 hrs by luciferase reporter gene assay; type: cell-based

SMILES: CC(C)CCC[C@@H](C)CCC[C@@H](C)CCCC(C)CC(=O)O (stereo partly specified)
ED50 [16]: 3 µM

SMILES: CC/C=C\C/C=C\C/C=C\C/C=C\C/C=C\C/C=C\CCC(=O)O
ED50 [16]: 50 µM

SMILES: C=C1C(=O)O[C@H]2C[C@@H](C)[C@@H]3C=CC(=O)[C@@]3(C)[C@@H](OC(C)=O)[C@H]12
ED50 [16]: 4.9 µM

Continued, in another order:

Activity [1]: Active
Activity [4]: Active
Activity [5]: Active
Activity [15]: Active
SMILES: C=C(c1ccc(C(=O)O)cc1)c1cc2c(cc1C)C(C)(C)CCC2(C)C
Activity [2]: Active
Activity [3]: Active
Activity (F9 [6]): Active
Activity (RAW264.7 [7]): Active
Activity [8]: Active
Activity (3T3-L1): Active
Activity [9]: Active
Activity [10]: inactive
Activity (F9 [11]): Active
Activity (RAW264.7 [12]): Active
Activity [13]: inactive
Activity [14]: Active
Activity (Homo sapiens): Active

Activity [16]: Dose-dependent effect
EC50 [17]: 0.78 µM
Activity [18]: inactive
Activity [19]: inactive
SMILES: CC(C)=CCc1cc([C@@H]2CC(=O)c3ccc(O)c(CC=C(C)C)c3O2)cc2c1OC(C)(C)C(O)C2 (stereo partly specified)

Activity [20]: inactive
SMILES: CC(C)=CCc1cc([C@@H]2CC(=O)c3ccc(O)c(CC=C(C)C)c3O2)cc(CC=C(C)C)c1O

ED50 [16]: 11.8 µM
SMILES: C=CCc1ccc(O)c(-c2ccc(O)c(CC=C)c2)c1

From ChEMBL document CHEMBL3351942, “Rexinoids isolated from Sophora tonkinensis with a gene expression profile distinct from the synthetic rexinoid bexarotene” (J Nat Prod, 2014)
